The values below come from ChEMBL document CHEMBL4325889, “Natural products hybrids: 3,5,4'-Trimethoxystilbene-5,6,7-trimethoxyflavone chimeric analogs as potential cytotoxic agents against diverse human cancer cells” (Eur J Med Chem, 2019).

Format in all cases: functional
In assay [1] the test system is HL-60(TB). As to the kind of experiment: Growth inhibition of human HL-60(TB) cells at 10 uM after 48 hrs by SRB assay relative to control. To be noted: HL-60, 48 h, read-out: GI. The method in brief:
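Run at NCI under its standard single-dose protocol against a leukemia cell panel. Cells were exposed to 10 µM; growth was read by sulforhodamine B staining of cellular protein and expressed as % growth inhibition versus untreated control. Values above 100% mean the cell population fell below the starting count (cytocidal). Each value is the average of duplicates.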
(The SRB assay estimates cell density from bound dye.)

Assay [2] deals with HOP-92. As to the kind of experiment: Growth inhibition of human HOP92 cells at 10 uM after 48 hrs by SRB assay relative to control. To be noted: HOP-92, 48 h, read-out: GI. The method in brief: (§1)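 Screened at the National Cancer Institute by the standard NCI protocol using the sulforhodamine B assay, which measures cellular protein. Single dose of 10 µM. Result is percent growth inhibition; values above 100% mean cell number fell below the initial population. Values are the average of duplicates.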

For assay [3], the system named is NCI-H322M. As to the kind of experiment: Growth inhibition of human NCI-H322M cells at 10 uM after 48 hrs by SRB assay relative to control. To be noted: read-out: GI. The essentials:
as §1

Assay [4] concerns COLO 205. As to the kind of experiment: Growth inhibition of human COLO205 cells at 10 uM after 48 hrs by SRB assay relative to control. The following applies: COLO 205, 48 h, read-out: GI. The essentials:
as §1

The test system of assay [5] is HCT-116. As to the kind of experiment: Growth inhibition of human HCT116 cells at 10 uM after 48 hrs by SRB assay relative to control. The following applies: HCT-116, 48 h, read-out: GI. The essentials:
as §1

For assay [6], the system named is HT-29. As to the kind of experiment: Growth inhibition of human HT-29 cells at 10 uM after 48 hrs by SRB assay relative to control. The following applies: HT-29, 48 h, read-out: GI. The essentials: as §1
The subject of assay [7] is SF-268. As to the kind of experiment: Growth inhibition of human SF268 cells at 10 uM after 48 hrs by SRB assay relative to control. To be noted: SF-268, 48 h, read-out: GI. The method in brief:
as §1

Assay [8] has as its system SF-295. As to the kind of experiment: Growth inhibition of human SF295 cells at 10 uM after 48 hrs by SRB assay relative to control. To be noted: SF-295, 48 h, read-out: GI. The essentials:
as §1

Assay [9] concerns SF-539. As to the kind of experiment: Growth inhibition of human SF539 cells at 10 uM after 48 hrs by SRB assay relative to control. The following applies: SF-539, 48 h, read-out: GI. The method in brief: as §1
The test system of assay [10] is U-251. As to the kind of experiment: Growth inhibition of human U251 cells at 10 uM after 48 hrs by SRB assay relative to control. The following applies: U-251, 48 h, read-out: GI. The essentials: (§2)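 NCI screen against its human cancer cell line panel by the standard NCI protocol, SRB protein stain. Single dose of 10 μM. Percent growth inhibition versus control; values above 100% mean the cell population fell below the starting number. Each value is the mean of duplicates.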

Assay [11] has as its system LOX IMVI. As to the kind of experiment: Growth inhibition of human LOXIMVI cells at 10 uM after 48 hrs by SRB assay relative to control. To be noted: read-out: GI. The essentials: as §1
Assay [12] concerns SK-MEL-2. As to the kind of experiment: Growth inhibition of human SK-MEL-2 cells at 10 uM after 48 hrs by SRB assay relative to control. To be noted: SK-MEL-2, 48 h, read-out: GI. The essentials: as §1
Assay [13] deals with IGROV-1. As to the kind of experiment: Growth inhibition of human IGROV1 cells at 10 uM after 48 hrs by SRB assay relative to control. The following applies: IGROV-1, 48 h, read-out: GI. The method in brief: as §1
In assay [14] the test system is OVCAR-5. As to the kind of experiment: Growth inhibition of human OVCAR5 cells at 10 uM after 48 hrs by SRB assay relative to control. The following applies: OVCAR-5, 48 h, read-out: GI. The essentials: as §1
The subject of assay [15] is NCI/ADR-RES. As to the kind of experiment: Growth inhibition of human NCI/ADR-RES cells at 10 uM after 48 hrs by SRB assay relative to control. To be noted: read-out: GI. The essentials: as §1
In assay [16] the test system is CAKI-1. As to the kind of experiment: Growth inhibition of human Caki1 cells at 10 uM after 48 hrs by SRB assay relative to control. To be noted: CAKI-1, 48 h, read-out: GI. The method in brief: as §1
Assay [17] deals with UO-31. As to the kind of experiment: Growth inhibition of human UO31 cells at 10 uM after 48 hrs by SRB assay relative to control. The following applies: UO-31, 48 h, read-out: GI. The essentials: as §2
Assay [18] deals with PC-3. As to the kind of experiment: Growth inhibition of human PC3 cells at 10 uM after 48 hrs by SRB assay relative to control. The following applies: PC-3, 48 h, read-out: GI. The method in brief:
as §1

Assay [19] has as its system BT-549. As to the kind of experiment: Growth inhibition of human BT549 cells at 10 uM after 48 hrs by SRB assay relative to control. The following applies: BT-549, 48 h, read-out: GI. The method in brief:
as §1

For `COc1ccc(C(=O)Nc2cccc(-c3cc(=O)c4c(O)c(OC)c(OC)cc4o3)c2)cc1`, the inhibition of growth at 10 µM was 15.4% in assay [1]; 42.3% in assay [2]; 8.16% in assay [3]; -7.69% in assay [4]; 30.2% in [5]; 1.12% in assay [6]. Moreover, the inhibition of growth at 10 µM in [7] stood at 13.9%; in [8], 20.6%; in [9], 15.3%; in assay [10], 28.9%; in assay [11], 6.47%; in assay [12], 16.6%. For the same compound, the inhibition of growth at 10 µM stood at 2.38% in [13]; 0.04% in [14]; 13.3% in assay [15]; 20% in [16]; 4.63% in assay [17]; 19.6% in [18]. Moreover, the inhibition of growth at 10 µM in [19] amounted to 9.6%.

Regarding `COc1ccccc1NC(=O)c1cccc(-c2cc(=O)c3c(O)c(OC)c(OC)cc3o2)c1`, the inhibition of growth at 10 µM in [1] is 9.41%; in assay [2] it was 15.8%; in assay [3] it was 1.56%; in [4], -7.01%; in assay [5], 14.5%; in assay [6], 10.8%. Further, the inhibition of growth at 10 µM was 12.9% in assay [7]; 10.8% in assay [8]; 6.01% in [9]; -0.16% in assay [10]; 16.7% in assay [11]; 14.1% in [12]. In addition, the inhibition of growth at 10 µM in assay [13] was -5.97%; in [14], 8.1%; in [15], 19.8%; in [16], 6.75%; in assay [17] it was 30%; in assay [18], 25.1%. In [19], the inhibition of growth at 10 µM turned out to be 10.8%.

Regarding `COc1cc2oc(-c3cccc(NC(=O)c4ccc5c(c4)OCO5)c3)cc(=O)c2c(O)c1OC`, the inhibition of growth at 10 µM in assay [1] is 14%; in assay [2], 38.5%; in assay [3], 15.7%; in assay [4] it was 2.46%; in [5], 21%; in assay [6] it was 15.6%. Further, the inhibition of growth at 10 µM stood at 32.5% in assay [7]; 19% in [8]; 77.4% in assay [9]; 27.1% in assay [10]; 5.74% in [11]; 6.66% in assay [12]. The inhibition of growth at 10 µM in [13] stood at 5.56%; in assay [14] it was 13.7%; in [15] it was 14.8%; in assay [16] it was 34.4%; in [17], 15.8%; in [18] it was 22.6%. In addition, in assay [19], the inhibition of growth at 10 µM was found to be 24.5%.

Turning to `COc1cc2oc(-c3cccc(C(=O)Nc4ccc5c(c4)OCO5)c3)cc(=O)c2c(O)c1OC`, the inhibition of growth at 10 µM in [1] was 5.71%; in assay [2], 27%; in assay [3], 19%; in assay [4], 5.22%; in assay [5] it was 43%; in assay [6] it was 23.7%. In addition, the inhibition of growth at 10 µM amounted to 41.3% in assay [7]; 7.93% in assay [8]; 11.2% in [9]; 44.2% in assay [10]; 11.8% in assay [11]; 10.1% in assay [12]. Moreover, the inhibition of growth at 10 µM in assay [13] came out at 18.4%; in assay [14], 11.1%; in assay [15] it was 29.4%; in assay [16] it was 23.1%; in [17] it was 17.9%; in assay [18], 27.7%. Further, in [19], the inhibition of growth at 10 µM came out at 16%.

Take `COc1ccccc1NC(=O)c1cccc(-c2cc(=O)c3c(OC)c(OC)c(OC)cc3o2)c1`: the inhibition of growth at 10 µM in [1] was determined as 10.1%; in assay [2], 62.5%; in assay [3], 18.9%; in assay [4] it was 14.8%; in assay [5] it was 31.9%; in assay [6] it was 38.6%. Also, the inhibition of growth at 10 µM in [7] was determined as 29.3%; in assay [8] it was 38.2%; in assay [9] it was 30.5%; in assay [10] it was 11%; in [11] it was 52.1%; in [12], 14.4%. Further, the inhibition of growth at 10 µM in assay [13] is 27.5%; in assay [14], 18.6%; in assay [15], 46.7%; in assay [16], 43%; in assay [17] it was 69.6%; in assay [18], 43.6%. Also, in assay [19], the inhibition of growth at 10 µM turned out to be 44.9%.

`COc1cccc(C(=O)Nc2cccc(-c3cc(=O)c4c(OC)c(OC)c(OC)cc4o3)c2)c1`: the inhibition of growth at 10 µM worked out at 14.8% in [1]; 51.8% in assay [2]; 27.1% in assay [3]; 46.4% in assay [5]; 53.6% in assay [6]; 42.6% in assay [7]. The inhibition of growth at 10 µM in assay [8] amounted to 42.7%; in assay [9], 33.7%; in [10], 36.2%; in assay [11] it was 42.6%; in assay [12], 38.1%; in [13], 42.6%. Also, the inhibition of growth at 10 µM in assay [14] turned out to be 10.4%; in assay [15], 34.5%; in [16], 18.1%; in [17], 66.7%; in assay [18], 48.8%; in assay [19], 42.5%.

Regarding `Cc1ccc(NC(=O)c2ccc(CN3CCN(C)CC3)cc2)cc1Nc1nccc(-c2cccnc2)n1` [IMATINIB], the inhibition of growth at 10 µM in assay [1] is -6.8%; in assay [2], 43.7%; in [4], -1.1%; in assay [5], 18.6%; in assay [6] it was 47.1%; in assay [7] it was -3.8%. Also, the inhibition of growth at 10 µM in assay [8] is 15.1%; in assay [9], 24.5%; in assay [10], 10.6%; in [11] it was 11.6%; in [13], -18.6%; in [14], -22.8%. Moreover, the inhibition of growth at 10 µM was -0.5% in [15]; -0.2% in assay [16]; 7.6% in [17]; 10.6% in [18]; -5% in assay [19].
